One assay relates to Canis familiaris. The assay is described as follows: Increasing effect on femoral blood flow (FBF) in femoral artery of anesthetized dogs. In kind it is functional, Canis lupus familiaris.
Conditions: not given
The procedure, abridged:
(§1)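 Anesthetized dogs, trachea intubated and ventilated at 12-16 cycles/min, with tidal volume set to hold arterial pH, pCO2 and pO2 within physiological limits. Body temperature kept at 37-38 °C. Drug given locally intra-arterially into the femoral artery, at least three doses per compound. Trapidil 100 μg was given before and after as reference. Femoral blood flow increase read from at least three dose-response curves. Expressed as equieffective dose ratio versus trapidil (mg/mg).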
Turning to `Cl.N=C(N)N1CCN(S(=O)(=O)c2cccc3cnccc23)CC1`, the “Equieffective dose ratio vs trapidil for femoral blood flow increase” value is 0.62.

With `Cl.N#CNC(=N)NCCNS(=O)(=O)c1cccc2cnccc12`, the “Equieffective dose ratio vs trapidil for femoral blood flow increase” value is on record as greater than 50.

`Cl.N=C(N)NCCCCNS(=O)(=O)c1cccc2cnccc12`: the “Equieffective dose ratio vs trapidil for femoral blood flow increase” value amounted to 16.

`CN(CCN=C(N)N)S(=O)(=O)c1cccc2cnccc12.Cl`: the “Equieffective dose ratio vs trapidil for femoral blood flow increase” value amounted to 1.8.

On to `CC1CN(S(=O)(=O)c2cccc3cnccc23)C(C)CN1C(=N)N.Cl` (stereo not drawn), for which the “Equieffective dose ratio vs trapidil for femoral blood flow increase” value is 1.6.

For `Cl.O=S(=O)(NCCNc1ncccn1)c1cccc2cnccc12`, the “Equieffective dose ratio vs trapidil for femoral blood flow increase” value is recorded as greater than 30.

With `C/N=C(\NC)NCCNS(=O)(=O)c1cccc2cnccc12.Cl`, the “Equieffective dose ratio vs trapidil for femoral blood flow increase” value is listed as greater than 50.

Consider `Cl.N=C(N)NCCNS(=O)(=O)c1cccc2cnccc12`, for which the “Equieffective dose ratio vs trapidil for femoral blood flow increase” value is 1.7.

On to `Cl.N=C(N)N1CCCN(S(=O)(=O)c2cccc3cnccc23)CC1`, for which the “Equieffective dose ratio vs trapidil for femoral blood flow increase” value is given as 0.19.

For the compound `Cl.N=C(N)NCCCCCCNS(=O)(=O)c1cccc2cnccc12`, the “Equieffective dose ratio vs trapidil for femoral blood flow increase” value came to 3.8.

Consider `COc1ccc([C@@H]2Sc3ccccc3N(CCN(C)C)C(=O)[C@@H]2OC(C)=O)cc1.Cl` [DILTIAZEM HYDROCHLORIDE], for which the “Equieffective dose ratio vs trapidil for femoral blood flow increase” value came to 0.21.

`Cl.O=S(=O)(NCCN=C(Nc1ccccc1)Nc1ccccc1)c1cccc2cnccc12`: the “Equieffective dose ratio vs trapidil for femoral blood flow increase” value is greater than 50.

Regarding `Cl.O=S(=O)(NCCNC1=NCCN1)c1cccc2cnccc12`, the “Equieffective dose ratio vs trapidil for femoral blood flow increase” value was determined as 24.

Turning to `Cl.N=C(N)NCCCNS(=O)(=O)c1cccc2cnccc12`, the “Equieffective dose ratio vs trapidil for femoral blood flow increase” value is given as 4.3.

Turning to `CN(CCNS(=O)(=O)c1cccc2cnccc12)C(=N)N.Cl`, the “Equieffective dose ratio vs trapidil for femoral blood flow increase” value is reported as 1.1.

On to `Cl.N/C(=N\CCNS(=O)(=O)c1cccc2cnccc12)N[N+](=O)[O-]`, for which the “Equieffective dose ratio vs trapidil for femoral blood flow increase” value is on record as greater than 10.

Another assay has as its system Canis familiaris. The assay is described as follows: Compound was evaluated for increasing effect on femoral blood flow (FBF) in femoral artery of anesthetized dogs, compared to Trapidil; No detectable vasodilation. In kind it is functional, organism-based. The settings on record: Canis lupus familiaris. The procedure, abridged: as §1
`N=C(N)NNS(=O)(=O)c1cccc2cnccc12`: the FBF entry was “No detectable vasodilation”.

Another assay relates to Canis familiaris. The experiment in a line: Compound was evaluated for increasing effect on femoral blood flow (FBF) in femoral artery of anesthetized dogs, compared to Trapidil; ND is no detectable vasodilation. In kind it is functional, organism-based. The settings on record: Canis lupus familiaris. The procedure, abridged:
as §1
Consider `CNC(=N)NCCNS(=O)(=O)c1cccc2cnccc12`, for which the FBF entry was “No detectable vasodilation”.

The values are drawn from ChEMBL document CHEMBL1124335, “5-Isoquinolinesulfonamide derivatives. 1. Synthesis and vasodilatory activity of N-(2-guanidinoethyl)-5-isoquinolinesulfonamide derivatives” (1989).
